# Experiments:
# [1] = test system: Enterococcus faecalis; assay: Bactericidal activity against 0.5 hrs peripheral compartment culture samples of Enterococcus faecalis Ef1497 in two-compartment pharmacokinetic/pharmacodynamic model assessed as effect on bacterial count at 600 mg, bid administered as 0.5 hr infusion; type: functional
# How it was run: (§1)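 Two-compartment hollow-fibre model in cation-adjusted, protein-free MH broth, 37°C. Linezolid given as simulated 0.5-h infusion twice daily. Inoculum grown 18 h, concentrated 50-fold and placed in the peripheral compartment 3 h before t0. Peripheral samples at set times counted by dilution plating. First 10-fold dilution not plated, limiting detection to 2–3 log10 CFU/ml. Δlog CFU/ml taken from t0 count. Duplicates.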
# [2] = Total clearance in two-compartment pharmacokinetic/pharmacodynamic model at 600 mg, bid administered as 0.5 hrs infusion; type: ADME, organism-based; settings: iv
# [3] = test system: Enterococcus faecalis; assay: T>MIC in Enterococcus faecalis Ef1497 in two-compartment pharmacokinetic/pharmacodynamic model at 800 mg, bid administered as 0.5 hr infusion for 2 days; type: functional
# [4] = test system: Enterococcus faecalis; assay: ABBC (0 to 24 hrs) in Enterococcus faecalis ATCC 29212 in two-compartment pharmacokinetic/pharmacodynamic model at 600 mg, bid administered as 0.5 hr infusion for 2 days; type: functional
# How it was run: (§2)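 Hollow-fibre two-compartment model in cation-adjusted, protein-free MH broth at 37°C. Human total-plasma linezolid profile simulated as 0.5-h infusion every 12 h for 48 h. Concentrated 18-h culture injected into the peripheral compartment 3 h before first sample, giving about 10^8 (E. faecalis) or 10^9 (S. aureus) CFU/ml. Viable counts by dilution plating over 0–24 h. Area indices calculated versus growth control curve. Duplicate runs.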
# [5] = Volume of distribution at steady state in two-compartment pharmacokinetic/pharmacodynamic model at 200 mg, bid administered as 0.5 hr infusion over 24 hrs; type: ADME, organism-based; settings: iv, read-out: Vdss
# [6] = test system: Staphylococcus aureus; assay: Bactericidal activity against 12 hrs peripheral compartment culture samples of Staphylococcus aureus RN4220 MutS2 in two-compartment pharmacokinetic/pharmacodynamic model assessed as effect on bacterial count at 600 mg, bid administered as 0.5 hr infusion; type: functional
# How it was run: (§3)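 An 18-h culture concentrated 50-fold was injected into the peripheral compartment 3 h pre-sampling (~10^8 CFU/ml E. faecalis, 10^9 S. aureus). Counts came from dilution plating (detection limit 2–3 log10 CFU/ml), expressed as Δlog CFU/ml from treatment start. Run in duplicate.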
# [7] = test system: Staphylococcus aureus; assay: Bactericidal activity against 48 hrs peripheral compartment culture samples of Staphylococcus aureus RN4220 in two-compartment pharmacokinetic/pharmacodynamic model assessed as effect on bacterial count at 600 mg, bid administered as 0.5 hr infusion; type: functional
# How it was run: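 An 18-h culture was concentrated 50-fold by centrifugation and injected into the peripheral compartment 3 h before first sampling, giving about 10^9 CFU/ml exponential growth. Linezolid was simulated as a 0.5-h infusion every 12 h. Samples taken from 0 to 48 h were counted by dilution plating on MH agar; the first 10-fold dilution was not plated (detection limit 2–3 log10 CFU/ml). Effect was expressed as Δlog CFU/ml from treatment start. Run in duplicate.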
# [8] = test system: Enterococcus faecalis; assay: T>MIC in Enterococcus faecalis Ef1497 MutM3 in two-compartment pharmacokinetic/pharmacodynamic model at 200 mg, bid administered as 0.5 hr infusion for 2 days; type: functional
# [9] = AUC in two-compartment pharmacokinetic/pharmacodynamic model at 800 mg, bid administered as 0.5 hr infusion over 24 hrs; type: ADME; parameters: time < 24 hr, dose 800 mg; settings: in vivo, iv
# [10] = test system: Enterococcus faecalis; assay: Bactericidal activity against 0.5 hrs peripheral compartment culture samples of Enterococcus faecalis Ef1497 in two-compartment pharmacokinetic/pharmacodynamic model assessed as effect on bacterial count at 800 mg, bid administered as 0.5 hr infusion; type: functional; how it was run: as §1
# [11] = test system: Enterococcus faecalis; assay: Bactericidal activity against 12.5 hrs peripheral compartment culture samples of Enterococcus faecalis Ef1497 MutM3 in two-compartment pharmacokinetic/pharmacodynamic model assessed as effect on bacterial count at 600 mg, bid administered as 0.5 hr infusion; type: functional; how it was run: as §3
# [12] = Tmax in two-compartment pharmacokinetic/pharmacodynamic model at 200 mg, bid administered as 0.5 hrs infusion; type: ADME, organism-based; settings: iv
# How it was run: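 Two-compartment in vitro hollow-fibre model in cation-adjusted, protein-free Mueller-Hinton broth at 37°C. Human total-plasma linezolid profile simulated as 0.5-h infusion every 12 h for 48 h, computer-controlled syringe pump into central compartment. […] Peripheral samples assayed by validated HPLC-UV (quantification limit 0.39 μg/ml). Tmax read directly from concentration-time profiles. Run in duplicate.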
# [13] = Tmax in two-compartment pharmacokinetic/pharmacodynamic model at 800 mg, bid administered as 0.5 hr infusion over 24 hrs; type: ADME, organism-based; settings: iv
# [14] = test system: Enterococcus faecalis; assay: Bactericidal activity against 2 hrs peripheral compartment culture samples of Enterococcus faecalis Ef1497 in two-compartment pharmacokinetic/pharmacodynamic model assessed as effect on bacterial count at 800 mg, bid administered as 0.5 hr infusion; type: functional; how it was run: as §3
# [15] = test system: Enterococcus faecalis; assay: AUBC (0 to 24 hrs) in Enterococcus faecalis Ef1497 MutM3 in two-compartment pharmacokinetic/pharmacodynamic model at 200 mg, bid administered as 0.5 hr infusion for 2 days; type: functional; how it was run: as §2
# [16] = test system: Enterococcus faecalis; assay: AUBC (0 to 24 hrs) in Enterococcus faecalis ATCC 29212 in two-compartment pharmacokinetic/pharmacodynamic model at 200 mg, bid administered as 0.5 hr infusion for 2 days; type: functional; how it was run: as §2
# [17] = test system: Enterococcus faecalis; assay: AUBC (0 to 24 hrs) in Enterococcus faecalis Ef1497 MutM3 in two-compartment pharmacokinetic/pharmacodynamic model at 600 mg, bid administered as 0.5 hr infusion for 2 days; type: functional; how it was run: as §2
# [18] = test system: Enterococcus faecalis; assay: T>MIC in Enterococcus faecalis Ef1497 MutM3 in two-compartment pharmacokinetic/pharmacodynamic model at 600 mg, bid administered as 0.5 hr infusion for 2 days; type: functional
# [19] = Mean residence time in two-compartment pharmacokinetic/pharmacodynamic model at 800 mg, bid administered as 0.5 hr infusion over 24 hrs; type: ADME, organism-based; settings: in vivo, iv
# [20] = test system: Enterococcus faecalis; assay: Bactericidal activity against 12.5 hrs peripheral compartment culture samples of Enterococcus faecalis Ef1497 in two-compartment pharmacokinetic/pharmacodynamic model assessed as effect on bacterial count at 600 mg, bid administered as 0.5 hr infusion; type: functional; how it was run: as §3
# [21] = Mean residence time in two-compartment pharmacokinetic/pharmacodynamic model at 600 mg, bid administered as 0.5 hr infusion over 24 hrs; type: ADME, organism-based; settings: in vivo, iv
# [22] = test system: Enterococcus faecalis; assay: Bactericidal activity against 2 hrs peripheral compartment culture samples of Enterococcus faecalis Ef1497 MutM3 in two-compartment pharmacokinetic/pharmacodynamic model assessed as effect on bacterial count at 600 mg, bid administered as 0.5 hr infusion; type: functional; how it was run: as §3
# [23] = Residual concentration at the end of the administration interval in two-compartment pharmacokinetic/pharmacodynamic model at 800 mg, bid administered as 0.5 hr infusion over 24 hrs; type: ADME; settings: in vivo, iv
# [24] = Apparent volume of distribution in two-compartment pharmacokinetic/pharmacodynamic model at 800 mg, bid administered as 0.5 hr infusion over 24 hrs; type: ADME, organism-based; settings: in vivo, iv
# [25] = test system: Enterococcus faecalis; assay: Bactericidal activity against 2 hrs peripheral compartment culture samples of Enterococcus faecalis ATCC 29212 in two-compartment pharmacokinetic/pharmacodynamic model assessed as effect on bacterial count at 600 mg, bid administered as 0.5 hr infusion; type: functional; how it was run: as §3
# [26] = test system: Enterococcus faecalis; assay: ABBC (0 to 24 hrs) in Enterococcus faecalis Ef1497 in two-compartment pharmacokinetic/pharmacodynamic model at 800 mg, bid administered as 0.5 hr infusion for 2 days; type: functional; how it was run: as §2
structure (smiles),measurement,setting,value
CC(=O)NC[C@H]1CN(c2ccc(N3CCOCC3)c(F)c2)C(=O)O1 [LINEZOLID],log10CFU/ml,[1],-0.01
same,clearance,[2],232 mL/min
same,fT>MIC,[3],80.9%
same,ABBC,[4],1.32 log10CFU/ml.hr
same,Vd,[5],117 L
same,log10CFU/ml,[6],0.21
same,log10CFU/ml,[7],0.32
same,fT>MIC,[8],0%
same,AUC at 24 h,[9],47700 ng·h/mL
same,log10CFU/ml,[10],0.08
same,log10CFU/ml,[11],0.22
same,Tmax,[12],0.5 h
same,Tmax,[13],0.5 h
same,log10CFU/ml,[14],-0.13
same,AUBC,[15],212.2 log10CFU/ml.hr
same,AUBC,[16],214 log10CFU/ml.hr
same,AUBC,[17],217.1 log10CFU/ml.hr
same,fT>MIC,[18],0%
same,MRT,[19],6.81 h
same,log10CFU/ml,[20],-0.14
same,MRT,[21],8.1 h
same,log10CFU/ml,[22],-0.05
same,Drug uptake,[23],1.42 µg/mL
same,Vd,[24],102 L
same,log10CFU/ml,[25],-0.08
same,ABBC,[26],3.6 log10CFU/ml.hr

# — ChEMBL document CHEMBL1671683, “Activity of linezolid in an in vitro pharmacokinetic-pharmacodynamic model using different dosages and Staphylococcus aureus and Enterococcus faecalis strains with and without a hypermutator phenotype” (Antimicrob Agents Chemother, 2010)
